From ChEMBL document CHEMBL1123221, “Dihydropyridazinone cardiotonics: the discovery and inotropic activity of 1,3-dihydro-3,3-dimethyl-5-(1,4,5,6-tetrahydro-6-oxo-3-pyridazinyl)-2H -indol-2-one” (J Med Chem, 1986)

Tests used:
Canis familiaris [1] = assay: Compound was tested for cardiovascular profile in conscious dogs at dose of 500 ug/kg po; type: functional, Canis lupus familiaris, Heart
Outline: (§1)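 Conscious, chronically instrumented dogs fasted 18 h; drug or lactose placebo given orally in 000 gelatin capsules. Contractility index was LV dP/dt60 (first derivative of left ventricular pressure at 60 mmHg); heart rate and LV systolic pressure also monitored.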

Felis catus [2] = species on record: Felis catus; assay: Compound was evaluated for inotropic activity in cat papillary muscles at concentration of (10e -6)M; type: functional, Papillary muscle
Outline: (§2)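 Isolated cat papillary muscles under 1.0 g base-line tension, field-stimulated with square-wave pulses (2.0 ms, 12/min, 20% above threshold). Equilibrated 60 min. Each muscle was checked with 10^-6 M isoproterenol for 3 min and rejected if the response was under 120% of control, then washed and stabilized 30 min. Test compound given cumulatively (10^-7–10^-4 M) at 30-min intervals; contractility increase recorded.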

Canis familiaris [3] = assay: Evaluated for percent decrease in maximum arterial blood pressure in anesthetized dogs; type: functional, Canis lupus familiaris
Outline: (§3)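 Right ventricular contractility measured by strain-gauge arch at 50 g tension; femoral arterial pressure and heart rate also recorded. Increasing log doses given iv at 5-min intervals, with peak responses recorded. ED50 by linear regression (mean ± SEM). Heart rate and MAP are % changes at the inotropic ED50.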

Canis familiaris [4] = assay: Tested for cardiovascular contractility in anesthetized dogs; type: functional; conditions: Canis lupus familiaris; outline: as §3
Felis catus [5] = species on record: Felis catus; assay: Compound was evaluated for inotropic activity in cat papillary muscles at concentration of (10e -4)M; type: functional, Muscle tissue; outline: as §2
Felis catus [6] = species on record: Felis catus; assay: Compound was evaluated for inotropic activity in cat papillary muscles at concentration of (10e -5)M; type: functional, Papillary muscle; outline: as §2
Canis familiaris [7] = assay: Evaluated for percent increase in heart rate in anesthetized dogs; type: functional, Canis lupus familiaris; outline: as §3
Canis familiaris [8] = assay: Compound was evaluated for percent increase in heart rate in anesthetized dogs; type: functional, Canis lupus familiaris
Outline: as §3, with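 “Mongrel dogs of either sex (7–14 kg), pentobarbital-anesthetized (35 mg/kg iv), ventilated, kept at 37–38 °C. Right” for “Right”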

Canis familiaris [9] = assay: Compound was tested for cardiovascular profile in conscious dogs at dose of 50 ug/kg po
Canis familiaris [10] = assay: Compound was evaluated for percent decrease in maximum arterial blood pressure in anesthetized dogs; type: functional, Canis lupus familiaris, Artery; parameters: scale not given: the % may be the effect or the level left
Outline: as §3, with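 “Mongrel dogs of either sex (7–14 kg), pentobarbital-anesthetized (35 mg/kg iv), ventilated, kept at 37–38 °C. Right” for “Right”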

Canis familiaris [11] = assay: Compound was tested for cardiovascular profile in conscious dogs at dose of 25 ug/kg po
Felis catus [12] = species on record: Felis catus; assay: Compound was evaluated for inotropic activity in cat papillary muscles at concentration of (10e-6) M; type: functional, Papillary muscle; outline: as §2
Felis catus [13] = species on record: Felis catus; assay: Compound was evaluated for inotropic activity in cat papillary muscles at concentration of (10e-5) M; type: functional, Papillary muscle; outline: as §2
Canis familiaris [14] = assay: Compound was tested for cardiovascular profile in conscious dogs at dose of 400 ug/kg po
Canis familiaris [15] = assay: Compound was tested for cardiovascular profile in conscious dogs at dose of 100 ug/kg po
[16] = Half-life measured by the effect on contractility after oral administration of 25 ug/kg in dog; conditions: in vivo, 0.025 mg/kg
Half-life in dog = conditions: in vivo
[17] = Oral bioavailability determined in dog; type: ADME, organism-based, Canis lupus familiaris; conditions: in vivo
Canis familiaris [18] = assay: Percent increase in contractility by administration of 500 ug/kg in conscious dog model; type: functional, Canis lupus familiaris
Outline: as §1, with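 “monitored. Peak response generally taken 150 min post-dose; mean ± SEM of four experiments.” for “monitored.”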

## O=C1CCC(c2ccc3c(c2)CCC(=O)N3)=NN1
Canis familiaris [1]
  Percent of control: 157%
Felis catus [2]
  Control: 150%
Canis familiaris [3]
  Decrease: 8.7%
Canis familiaris [4]
  ED50: 0.0033 mg/kg
Felis catus [5]
  Contractile force (% of control): 154%
Felis catus [6]
  Contractility (% of control): 156%
Canis familiaris [7]
  Increase: 18.5%

## CC1CC(c2ccc3c(c2)C(C)(C)C(=O)N3)=NNC1=O (stereo not drawn)
Canis familiaris [3]
  Decrease: 20%
Canis familiaris [4]
  ED50: 0.015 mg/kg
Canis familiaris [7]
  Increase: 13%

## CCC1(CC)C(=O)Nc2ccc(C3=NNC(=O)CC3)cc21
Canis familiaris [3]
  Decrease: 7.5%
Canis familiaris [4]
  ED50: 0.741 mg/kg
Canis familiaris [7]
  Increase: 8.9%

## CC1CC(=O)NN=C1c1ccc2c(c1)C(C)(C)C(=O)N2C (stereo not drawn)
Canis familiaris [3]
  Decrease: 26%
Canis familiaris [4]
  ED50: 0.0044 mg/kg
Canis familiaris [7]
  Increase: 21.4%

## CN1N=C(c2ccc3c(c2)CC(=O)N3)CCC1=O
Canis familiaris [3]
  Decrease: 7%
Canis familiaris [4]
  ED50: 0.271 mg/kg
Canis familiaris [7]
  Increase: 11%

## CC1CC(=O)NN=C1c1ccc2c(c1)C(C)(C)C(=O)N2 (stereo not drawn)
Canis familiaris [4]
  ED50: 0.0032 mg/kg
Canis familiaris [8]
  Control: 16%
Canis familiaris [9]
  Control: 150%
Canis familiaris [10]
  Control: 26%

## CCC1C(=O)Nc2ccc(C3=NNC(=O)CC3)cc21 (stereo not drawn)
Canis familiaris [3]
  Decrease: 12%
Canis familiaris [4]
  ED50: 0.071 mg/kg
Canis familiaris [7]
  Increase: 18%

## O=C1CCC(c2ccc3c(c2)CCCC(=O)N3)=NN1
Canis familiaris [1]
  Percent of control: 131%
Felis catus [2]
  Control: 121%
Canis familiaris [3]
  Decrease: 18%
Canis familiaris [4]
  ED50: 0.0052 mg/kg
Felis catus [5]
  Contractile force (% of control): 139%
Felis catus [6]
  Contractility (% of control): 137%
Canis familiaris [7]
  Increase: 12%

## CN1C(=O)C(C)(C)c2cc(C3=NNC(=O)CC3)ccc21
Canis familiaris [3]
  Decrease: 13%
Canis familiaris [4]
  ED50: 0.052 mg/kg
Canis familiaris [7]
  Increase: 8%

## CC(=O)Nc1ccc(C2=NNC(=O)CC2C)cc1 (stereo not drawn)
Canis familiaris [3]
  Decrease: 16.6%
Canis familiaris [4]
  ED50: 0.002 mg/kg
Canis familiaris [11]
  Control: 170%
Felis catus [5]
  Contractile force (% of control): 216%
Felis catus [12]
  Control: 167%
Canis familiaris [7]
  Increase: 11.7%
Felis catus [13]
  Control: 183%

## CC(=O)Nc1ccc(C2=NNC(=O)CC2)cc1
Canis familiaris [1]
  Percent of control: 132%
Canis familiaris [3]
  Decrease: 6%
Canis familiaris [4]
  ED50: 0.0116 mg/kg
Felis catus [5]
  Contractile force (% of control): 141%
Felis catus [6]
  Contractility (% of control): 128%
Canis familiaris [7]
  Increase: 5%

## CCCC1(C)C(=O)Nc2ccc(C3=NNC(=O)CC3)cc21 (stereo not drawn)
Canis familiaris [3]
  Decrease: 9.6%
Canis familiaris [4]
  ED50: 0.0198 mg/kg
Canis familiaris [7]
  Increase: 9.3%

## CC1C(=O)Nc2ccc(C3=NNC(=O)CC3)cc21 (stereo not drawn)
Canis familiaris [3]
  Decrease: 21.8%
Canis familiaris [4]
  ED50: 0.0096 mg/kg
Canis familiaris [11]
  Control: 141%
Canis familiaris [7]
  Increase: 8%

## Cc1cc(C2=NNC(=O)CC2)cc2c1NC(=O)C2(C)C
Canis familiaris [3]
  Decrease: 17%
Canis familiaris [4]
  ED50: 0.0095 mg/kg
Canis familiaris [7]
  Increase: 8.5%

## CCC1(C)C(=O)Nc2ccc(C3=NNC(=O)CC3C)cc21 (stereo not drawn)
Canis familiaris [3]
  Decrease: 20%
Canis familiaris [4]
  ED50: 0.0148 mg/kg
Canis familiaris [7]
  Increase: 11%

## CCC1(C)C(=O)Nc2ccc(C3=NNC(=O)CC3)cc21 (stereo not drawn)
Canis familiaris [3]
  Decrease: 3.1%
Canis familiaris [4]
  ED50: 0.022 mg/kg
Canis familiaris [7]
  Increase: 2%
Canis familiaris [14]
  Control: 149%

## CN1C(=O)CCc2cc(C3=NNC(=O)CC3)ccc21
Canis familiaris [3]
  Decrease: 21%
Canis familiaris [4]
  ED50: 0.0124 mg/kg
Canis familiaris [15]
  Control: 134%
Canis familiaris [7]
  Increase: 26%

## CC1(C)CC(=O)Nc2ccc(C3=NNC(=O)CC3)cc21
Canis familiaris [1]
  Percent of control: 133%
Canis familiaris [3]
  Decrease: 15%
Canis familiaris [4]
  ED50: 0.086 mg/kg
Canis familiaris [7]
  Increase: 5.9%

## O=C1CCC(c2ccc3c(c2)CC(=O)N3)=NN1
Canis familiaris [1]
  Percent of control: 164%
Felis catus [2]
  Control: 116%
Canis familiaris [3]
  Decrease: 4.3%
Canis familiaris [4]
  ED50: 0.024 mg/kg
Felis catus [5]
  Contractile force (% of control): 152%
Felis catus [6]
  Contractility (% of control): 147%
Canis familiaris [7]
  Increase: 5.6%

## Cc1cc2c(cc1C1=NNC(=O)CC1)C(C)(C)C(=O)N2
Canis familiaris [3]
  Decrease: 0.5%
Canis familiaris [4]
  ED50: 0.04 mg/kg
Canis familiaris [7]
  Increase: 7.9%

## CC1(C)Cc2cc(C3=NNC(=O)CC3)ccc2NC1=O
Canis familiaris [1]
  Percent of control: 116%
Canis familiaris [3]
  Decrease: 3%
Canis familiaris [4]
  ED50: 0.021 mg/kg
Canis familiaris [7]
  Increase: 8.5%

## O=C1CCC(c2ccc3c(c2)CCCN3)=NN1
Canis familiaris [3]
  Decrease: 12%
Canis familiaris [4]
  ED50: 0.257 mg/kg
Canis familiaris [7]
  Increase: 37%

## O=C1CCC(c2ccc(-n3ccnc3)cc2)=NN1 [IMAZODAN]
Canis familiaris [3]
  Decrease: 18%
Canis familiaris [4]
  ED50: 0.046 mg/kg
Felis catus [5]
  Contractile force (% of control): 173%
Felis catus [6]
  Contractility (% of control): 147%
Canis familiaris [7]
  Increase: 9.5%

## CC1(C)C(=O)Nc2ccc(C3=NNC(=O)CC3)cc21 [INDOLIDAN]
[16]
  half-life: > 8 h
Felis catus [2]
  Control: 134%
Canis familiaris [3]
  Decrease: 15.2%
Canis familiaris [4]
  ED50: 0.0068 mg/kg
Canis familiaris [11]
  Control: 151%
Felis catus [5]
  Contractile force (% of control): 169%
Felis catus [6]
  Contractility (% of control): 164%
Half-life in dog
  half-life: 14 h
Canis familiaris [7]
  Increase: 11.8%
[17]
  bioavailability: 100%

## Cc1[nH]c(=O)c(C#N)cc1-c1ccncc1 [MILRINONE]
Canis familiaris [1]
  Percent of control: 162%
Canis familiaris [3]
  Decrease: 8%
Canis familiaris [18]
  Increase: 62%
Canis familiaris [4]
  ED50: 0.037 mg/kg
Felis catus [5]
  Contractile force (% of control): 158%
Canis familiaris [7]
  Increase: 9%
Felis catus [13]
  Control: 148%
